The values that follow come from ChEMBL document CHEMBL3351752, “Discovery and in vivo evaluation of alcohol-containing benzothiazoles as potent dual-targeting bacterial DNA supercoiling inhibitors” (Bioorg Med Chem Lett, 2014).

In brackets after ≈: the same amount, converted by molar mass.

Series [1] deals with Staphylococcus aureus. Nature of the series: Antibacterial activity against Staphylococcus aureus ATCC 29213 assessed as growth inhibition. Type of series: functional.
Series [2] relates to Streptococcus pyogenes. Nature of the series: Antibacterial activity against Streptococcus pyogenes 51339 assessed as growth inhibition. The series is classed as functional.
The subject of series [3] is Streptococcus pyogenes. Nature of the series: Antimicrobial activity against Streptococcus pyogenes harboring ParE A53S mutant assessed as growth inhibition. Type of series: functional.
Series [4] relates to Staphylococcus aureus. Nature of the series: Antibacterial activity against Staphylococcus aureus ATCC 29213 assessed as growth inhibition in presence of 50% horse serum. The series is classed as functional.
Series [5] concerns Staphylococcus aureus. Nature of the series: Inhibition of Staphylococcus aureus DNA gyrase ATPase subunit GyrA2/GyrB2 after 60 mins by malachite green staining assay.
In series [6] the test system is Staphylococcus aureus. Nature of the series: Antimicrobial activity against Staphylococcus aureus harboring GyrB T173N mutant assessed as growth inhibition. Type of series: functional.
Another series relates to Haemophilus influenzae. Nature of the series: Antibacterial activity against Haemophilus influenzae 49247 assessed as growth inhibition. The series is classed as functional.
A short description of series [7]: Fraction unbound in mouse plasma by ultracentrifugation. The series is classed as ADME, cell-free. In a few lines:
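Compound at 10 µM (1% DMSO) was equilibrated in neat plasma at 37 °C for 60 min. Duplicate aliquots were ultracentrifuged at 250,000g for 4.2 h at 37 °C. Free compound in the plasma-water supernatant was compared with uncentrifuged samples incubated alike. Uncentrifuged samples kept at 20 °C checked degradation, and diltiazem served as stability control. Analysis was by LCMS.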

With `CCNC(=O)Nc1nc2cc(-c3cnc(C4(O)COC4)nc3)cc(-c3ccccn3)c2s1`, the MIC worked out at 0.06 µg/mL (≈ 0.134 µM) with Staphylococcus aureus [1]; 0.12 µg/mL (≈ 0.268 µM) in the series with Streptococcus pyogenes [2]; 2 µg/mL (≈ 4.46 µM) in the series on Streptococcus pyogenes [3]; 0.12 µg/mL in the series with Staphylococcus aureus [4]; 0.5 µg/mL (≈ 1.11 µM) with Staphylococcus aureus [6]; 0.5 µg/mL (≈ 1.11 µM) in the series on Haemophilus influenzae. Moreover, the inhibitory concentration with Staphylococcus aureus [5] was found to be 0.006 µg/mL.
Consider `CCNC(=O)Nc1nc2cc(-c3cnc(C4(O)CNC4)nc3)cc(-c3ccccn3)c2s1`, for which the MIC with Staphylococcus aureus [1] is over 16 µg/mL; in the series on Streptococcus pyogenes [2] it was 8 µg/mL (≈ 17.9 µM); in the series with Streptococcus pyogenes [3], over 16 µg/mL; in the series with Staphylococcus aureus [4] it was over 16 µg/mL; with Staphylococcus aureus [6], over 16 µg/mL; in the series with Haemophilus influenzae, over 16 µg/mL. The inhibitory concentration with Staphylococcus aureus [5] is 0.029 µg/mL.
`CCNC(=O)Nc1nc2cc(-c3cnc([C@@H](O)[C@H](O)C(F)F)nc3)cc(-c3ccccn3)c2s1` (racemic): the MIC with Staphylococcus aureus [1] was found to be 0.06 µg/mL (≈ 0.123 µM); in the series on Streptococcus pyogenes [2] it was 0.12 µg/mL (≈ 0.247 µM); in the series on Streptococcus pyogenes [3] it was 1 µg/mL (≈ 2.06 µM); with Staphylococcus aureus [4], 0.25 µg/mL; in the series with Staphylococcus aureus [6], 0.5 µg/mL (≈ 1.03 µM); in the series with Haemophilus influenzae, 0.25 µg/mL (≈ 0.514 µM). In the series with Staphylococcus aureus [5], this compound yielded an inhibitory concentration of 0.004 µg/mL.
For `CCNC(=O)Nc1nc2cc(-c3cnc(C(O)(CC)CC)nc3)cc(-c3ccccn3)c2s1`, the MIC in the series with Staphylococcus aureus [1] amounted to 0.25 µg/mL (≈ 0.54 µM); in the series on Streptococcus pyogenes [2], 0.5 µg/mL (≈ 1.08 µM); with Streptococcus pyogenes [3], 8 µg/mL (≈ 17.3 µM); in the series on Staphylococcus aureus [4] it was 4 µg/mL; in the series on Staphylococcus aureus [6], 1 µg/mL (≈ 2.16 µM); in the series on Haemophilus influenzae, 8 µg/mL (≈ 17.3 µM). This compound also returned an inhibitory concentration in the series on Staphylococcus aureus [5] of 0.017 µg/mL.
Take `CCNC(=O)Nc1nc2cc(-c3cnc(C(C)(C)O)nc3)cc(-c3cc(CN4CC[C@H](F)C4)ccn3)c2s1`: the MIC in the series with Staphylococcus aureus [1] amounted to 0.12 µg/mL (≈ 0.224 µM); in the series on Streptococcus pyogenes [2] it was 0.06 µg/mL (≈ 0.112 µM); with Staphylococcus aureus [4] it was 0.25 µg/mL; in the series on Haemophilus influenzae, 2 µg/mL (≈ 3.73 µM). Also, in series [7], the free fraction (fraction unbound) stood at 0.061. Also, in the series with Staphylococcus aureus [5], the inhibitory concentration was determined as 0.008 µg/mL.
`CCCC(O)c1ncc(-c2cc(-c3ccccn3)c3sc(NC(=O)NCC)nc3c2)cn1` (racemic): the MIC was 0.03 µg/mL (≈ 0.0669 µM) in the series on Staphylococcus aureus [1]; 0.06 µg/mL (≈ 0.134 µM) in the series with Streptococcus pyogenes [2]; 2 µg/mL (≈ 4.46 µM) in the series on Streptococcus pyogenes [3]; 0.25 µg/mL in the series with Staphylococcus aureus [4]; 0.25 µg/mL (≈ 0.557 µM) in the series on Staphylococcus aureus [6]; 1 µg/mL (≈ 2.23 µM) in the series with Haemophilus influenzae. This compound also came in with an inhibitory concentration in the series on Staphylococcus aureus [5] of 0.007 µg/mL.
For the compound `CCNC(=O)Nc1nc2cc(-c3cnc(C4(O)CCSCC4)nc3)cc(-c3ccccn3)c2s1`, the MIC in the series with Staphylococcus aureus [1] came to 0.12 µg/mL (≈ 0.244 µM); in the series on Streptococcus pyogenes [2], 0.5 µg/mL (≈ 1.01 µM); in the series with Streptococcus pyogenes [3], 4 µg/mL (≈ 8.12 µM); in the series with Staphylococcus aureus [4], 1 µg/mL; in the series with Staphylococcus aureus [6] it was 0.25 µg/mL (≈ 0.507 µM); in the series with Haemophilus influenzae, 2 µg/mL (≈ 4.06 µM). The same compound had an inhibitory concentration with Staphylococcus aureus [5] of 0.005 µg/mL.
Regarding `CCNC(=O)Nc1nc2cc(-c3cnc(C4(O)CCS(=O)(=O)CC4)nc3)cc(-c3ccccn3)c2s1`, the MIC with Staphylococcus aureus [1] was determined as 0.25 µg/mL (≈ 0.477 µM); with Streptococcus pyogenes [2], 0.25 µg/mL (≈ 0.477 µM); in the series on Streptococcus pyogenes [3], 2 µg/mL (≈ 3.81 µM); in the series on Staphylococcus aureus [4], 0.5 µg/mL; with Staphylococcus aureus [6], 1 µg/mL (≈ 1.91 µM); with Haemophilus influenzae it was 1 µg/mL (≈ 1.91 µM). In the series on Staphylococcus aureus [5], this compound had an inhibitory concentration of 0.006 µg/mL.
For `CCNC(=O)Nc1nc2cc(-c3cnc(C(O)CC)nc3)cc(-c3ccccn3)c2s1` (racemic), the MIC came out at 0.06 µg/mL (≈ 0.138 µM) in the series on Staphylococcus aureus [1]; 0.06 µg/mL (≈ 0.138 µM) with Streptococcus pyogenes [2]; 1 µg/mL (≈ 2.3 µM) in the series with Streptococcus pyogenes [3]; 0.25 µg/mL with Staphylococcus aureus [4]; 0.25 µg/mL (≈ 0.575 µM) in the series on Staphylococcus aureus [6]; 1 µg/mL (≈ 2.3 µM) with Haemophilus influenzae. For the same compound, the inhibitory concentration in the series with Staphylococcus aureus [5] was 0.006 µg/mL.
For `CCNC(=O)Nc1nc2cc(-c3cnc([C@@H](O)[C@@H](C)O)nc3)cc(-c3ccccn3)c2s1` (racemic), the MIC amounted to 0.25 µg/mL (≈ 0.555 µM) in the series on Staphylococcus aureus [1]; 0.12 µg/mL (≈ 0.266 µM) in the series with Streptococcus pyogenes [2]; 1 µg/mL (≈ 2.22 µM) in the series with Streptococcus pyogenes [3]; 0.25 µg/mL with Staphylococcus aureus [4]; 1 µg/mL (≈ 2.22 µM) with Staphylococcus aureus [6]; 1 µg/mL (≈ 2.22 µM) in the series with Haemophilus influenzae. This compound also gave an inhibitory concentration in the series on Staphylococcus aureus [5] of 0.007 µg/mL.
Turning to `CCNC(=O)Nc1nc2cc(-c3cnc(C(O)CN4CCOCC4)nc3)cc(-c3ccccn3)c2s1` (racemic), the MIC with Staphylococcus aureus [1] was determined as 0.12 µg/mL (≈ 0.237 µM); in the series with Streptococcus pyogenes [2] it was 0.12 µg/mL (≈ 0.237 µM); with Streptococcus pyogenes [3], 2 µg/mL (≈ 3.96 µM); in the series with Staphylococcus aureus [4], 0.25 µg/mL; in the series on Staphylococcus aureus [6], 1 µg/mL (≈ 1.98 µM); with Haemophilus influenzae it was 2 µg/mL (≈ 3.96 µM). The compound further came in with an inhibitory concentration in the series with Staphylococcus aureus [5] of 0.011 µg/mL.
On to `CCNC(=O)Nc1nc2cc(-c3cnc(C4(O)CCN(C)CC4)nc3)cc(-c3ccccn3)c2s1`, for which the MIC in the series with Staphylococcus aureus [1] was determined as 1 µg/mL (≈ 2.04 µM); in the series with Streptococcus pyogenes [2], 1 µg/mL (≈ 2.04 µM); in the series on Streptococcus pyogenes [3] it was 8 µg/mL (≈ 16.3 µM); in the series on Staphylococcus aureus [4], 0.5 µg/mL; with Staphylococcus aureus [6], 8 µg/mL (≈ 16.3 µM); in the series on Haemophilus influenzae, 8 µg/mL (≈ 16.3 µM). In addition, in the series on Staphylococcus aureus [5], the inhibitory concentration turned out to be 0.011 µg/mL.
As to `CCNC(=O)Nc1nc2cc(-c3cnc(C4(O)CCOCC4)nc3)cc(-c3ccccn3)c2s1`, the MIC in the series on Staphylococcus aureus [1] came to 0.06 µg/mL (≈ 0.126 µM); with Streptococcus pyogenes [2], 0.12 µg/mL (≈ 0.252 µM); with Streptococcus pyogenes [3], 2 µg/mL (≈ 4.2 µM); in the series with Staphylococcus aureus [4] it was 0.12 µg/mL; in the series on Staphylococcus aureus [6], 0.25 µg/mL (≈ 0.525 µM); in the series with Haemophilus influenzae, 1 µg/mL (≈ 2.1 µM). The compound further gave an inhibitory concentration with Staphylococcus aureus [5] of 0.005 µg/mL.

For orientation: fraction unbound means free concentration divided by total concentration.
